# Only some compounds are listed: those with a hit (about 1.5% of all), similar ones and a draw of the others.
# m-calpain inh: calpain II (pig) inhibition; inhibition, % at 16 µM; AID 1236; purified calpain II, fluorogenic peptide substrate, 30 min; 220,000 tested, 0.37% active;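 active = inhibition above about 50%, limit read from the data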
# Wee1 degr inh: human Wee1 degradation inhibition, primary screen. HeLa Luc-Wee1K328M stability, luciferase luminescence; 100% = proteasome inhibitor MG132 effect. reporter increase, % at 5 µM. 220,000 tested, 1.2% active. AID 1321;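 active = activation above the mean of all tested compounds plus 3 SD, set per screening run, cut at about 8.8% in these data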;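 also: cells exposed to compound for 20 h before luminescence read; 0% = DMSO alone and 100% = MG132 at 30 µM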
# Target sequence (P30291 whole entry K328M): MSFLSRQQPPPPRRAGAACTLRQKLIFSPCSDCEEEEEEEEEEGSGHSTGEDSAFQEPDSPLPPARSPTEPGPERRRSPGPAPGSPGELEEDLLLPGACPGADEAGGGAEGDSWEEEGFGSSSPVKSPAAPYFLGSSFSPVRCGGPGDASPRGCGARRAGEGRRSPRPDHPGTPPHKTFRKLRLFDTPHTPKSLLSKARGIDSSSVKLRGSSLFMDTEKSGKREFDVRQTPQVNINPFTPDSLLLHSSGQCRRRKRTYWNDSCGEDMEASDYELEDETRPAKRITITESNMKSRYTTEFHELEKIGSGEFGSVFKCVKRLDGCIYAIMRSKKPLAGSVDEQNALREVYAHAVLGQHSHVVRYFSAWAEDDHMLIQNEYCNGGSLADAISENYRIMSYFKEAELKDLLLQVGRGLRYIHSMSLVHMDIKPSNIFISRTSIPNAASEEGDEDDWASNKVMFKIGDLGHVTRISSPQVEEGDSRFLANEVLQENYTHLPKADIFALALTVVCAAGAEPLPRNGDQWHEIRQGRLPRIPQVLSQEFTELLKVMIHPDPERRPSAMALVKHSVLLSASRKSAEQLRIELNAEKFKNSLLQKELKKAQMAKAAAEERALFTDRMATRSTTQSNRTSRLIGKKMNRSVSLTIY
# Mdm2 ligase inh: inhibitors of human Mdm2 E3 ubiquitin ligase. Q00987. cell-based MDM2 ubiquitination luciferase reporter, 2 h; 0 = plate control, 100 = twice control, blank-subtracted. signal enhancement, % at 5 µM. 210,000 tested, 0.11% active. AID 1230;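 active = signal enhancement of 30% or more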;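 also: luminescence tracks abundance of the self-degrading MDM2-luciferase fusion protein; higher signal means inhibition of MDM2 E3 ligase activity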
#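 Assay system: mammalian cells stably expressing self-ubiquitinating, self-degrading MDM2 E3–luciferase fusion. Quantity: 2000 cells in each well. Medium: DMEM culture medium. Compound dosing: single-point 5 µM. Timing: cell settling 4 h, compound treatment 2 h, both 37 °C. Technique: luciferase luminescence. Read-out basis: percent signal gain over controls, blank-subtracted. Benchmarks: plate controls and plate blanks.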
# Pf gamet viab: inhibitors of late stage P. falciparum gametocyte viability | P. falciparum stage V gametocytes, ATP luminescence, 24 h | inhibition, % at 10.9 µM | 150,000 tested, 0.065% active;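 active = inhibition above the mean plus 3 SD of compounds within the control limits, set per campaign, cut at about 38% in these data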;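 also: 0% = DMSO wells and 100% = medium only without gametocytes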
# Hsp70 activator: Hsp70 transcriptional activation, primary screen; HeLa Hsp70 promoter luciferase reporter, luminescence; scaled: vehicle 0, proteasome-inhibitor control 100%; activation, % at 10 µM; 200,000 tested, 0.04% active;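 active = activation above the mean across all tested compounds plus 3 SD, cutoff set per campaign, cut at about 5.5% in these data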;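 also: 100% = MG132 at 30 µM as the positive control and 0% = DMSO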
# * hit, by the source's call; i = inactive; nt = no result given.
SMILES,m-calpain inh,Wee1 degr inh,Mdm2 ligase inh,Pf gamet viab,Hsp70 activator
NS(=O)(=O)c1ccc(CNC(=O)c2cc(-c3cccs3)nc3ccccc23)cc1,-265,0,nt,11,nt
CCOc1ccc(Oc2ccc(S(=O)(=O)N3CCOCC3)cc2N)cc1,19,0,-6,-23,0
O=c1cc(CSc2nc3ccccc3c(=O)[nH]2)c2ccc(O)cc2o1,-108,5,0,7,0
COc1ccccc1C(=O)N/C(=C/c1ccccc1)C(=O)Nc1ccc(C(=O)O)cc1,-18,10*,-8,-24,0
CCOC(=O)N/N=C/C=C/c1ccccc1[N+](=O)[O-],-14,9.2*,-3,3,0
NC(=O)c1sc2nc(-c3cccnc3)ccc2c1N,19,-4,-13,4,nt
C=CCCC(=O)N1CCCC(C(=O)c2cccc(OC)c2)C1 (stereo not given),nt,nt,nt,6,nt
Cc1cc(C)n2nc(C(=O)Nc3cccc(S(=O)(=O)N4CCCC4)c3)nc2n1,0,1,nt,0,nt
Cc1ccc(C(=O)NNC(=O)c2ccc3ccccc3c2O)cc1,nt,nt,nt,-8,nt
O=[N+]([O-])c1ccc(NCc2ccc(Cl)cc2)nc1,80*,4,-5,7,nt
O=[N+]([O-])c1cccc(-c2noc(-c3ccco3)n2)c1,4,8.9*,-100,15,nt
Cc1ccc(S(=O)(=O)n2[nH]c(=O)c(CCO)c2C)cc1,-1,9.0*,-19,9,0
O=C(NNC(=O)C1CC1c1ccccc1)c1cccc([N+](=O)[O-])c1 (stereo not given),-6,11*,0,nt,0
CCOC(=O)/C=c1\sc2n(c1=O)CCN=2,13,-1,-20,nt,0
COC(=O)C(CC(C)C)NC(=O)/C=C/c1ccccc1Cl (stereo not given),-9,10*,7,8,0
O=C(c1cc([N+](=O)[O-])ccc1N1CCOCC1)N1CCCCC1,82*,-2,1,1,0
O=C(NCCCN1CCOCC1)c1cc2ccccc2oc1=O,-42,-1,-19,-17,0
CCCCCCCNC1=CC(=O)CC(c2ccccc2)C1 (stereo not given),74*,0,-9,5,0
CC(C)Cn1c(N)c(C(=O)COC(=O)/C=C/c2cccs2)c(=O)n(C)c1=O,53*,3,-15,1,nt
O=C(CCN1C(=O)c2cccc3cccc(c23)C1=O)N1CCOCC1,-61,-1,21,-21,0
O=C(Nc1ccccn1)c1sc2cccc(F)c2c1Cl,-24,-1,-67,10,0
COc1ccc(CNc2nc3c(c(=O)n(Cc4ccc(F)cc4)c(=O)n3C)n2C)cc1,80*,-5,-11,9,0
COc1ccc(NC(C)c2cc(Cl)ccc2O)cc1 (stereo not given),50*,2,-13,-54,0
CN(C)C(=S)Nc1ccc(Cc2ccncc2)cc1,nt,nt,nt,-25,nt
CC(=O)NC(C)(CC(=O)c1ccccc1)c1ccccc1 (stereo not given),nt,nt,nt,5,nt
SMILES,m-calpain inh,Wee1 degr inh,Mdm2 ligase inh,Pf gamet viab,Hsp70 activator
CCOc1ccc(C(=O)Nc2nc3ccccc3[nH]2)cc1OCC,2,9.3*,-8,6,0
CCCCNC(=S)NCc1ccc2[nH]c3c(c2c1)CCCC3,63*,0,-5,nt,0
Cc1c(C(c2cccc(Br)c2)c2c(C)n(C)n(-c3ccccc3)c2=O)c(=O)n(-c2ccccc2)n1C,nt,nt,nt,-18,nt
CN1CCN(Cc2cccc(Oc3ccc(Cl)cc3)c2)CC1,1,10*,-14,-11,0
CCOCC(=O)Nc1c(C(=O)Nc2ccc3c(c2)OCCO3)oc2ccccc12,6,1,-19,-10,0
CCN1C(=O)[C@H]2[C@@H](c3ccc(-c4cccc(Cl)c4)cc3)N[C@@](C)(C(=O)OC)[C@H]2C1=O,nt,nt,nt,5,nt
COc1ccc(CNCc2c(F)cccc2F)cc1OC,nt,nt,nt,1,nt
CCOC(=O)[C@H]1[C@H]2COc3ccc(Br)cc3[C@@H]2N2C(=O)CN(CC3CCCO3)C(=O)[C@@]12C (stereo not given in full),nt,nt,nt,15,nt
CCOC(=O)C1(C)NC(c2ccco2)C2C(=O)N(c3ccc(C)cc3)C(=O)C21 (stereo not given),-24,1,-3,18,-1
COc1cccc(/C=C(/C(=O)OCC(N)=O)c2ccccc2)c1,31,-2,2,38,0
c1ccc2sc(NCC3CCCO3)nc2c1 (stereo not given),1,9.4*,-11,-17,0
CCCCCCCNC(=O)C1(CC2CC(c3ccc(Cl)cc3)=NO2)CCN(C(=O)OC(C)(C)C)CC1 (stereo not given),nt,nt,nt,20,nt
C=CCn1c(SCC(=O)c2[nH]c(C)c(C(=O)OCC)c2C)nc2scc(-c3ccc(OC)c(OC)c3)c2c1=O,-24,9.4*,nt,9,0
Cc1cc(C)c[n+](CC(=O)c2c(C)cc(C)c([N+](=O)[O-])c2C)c1,nt,nt,nt,-5,nt
CCNC(=S)Nc1ccc2c(c1)oc1ccccc12,nt,nt,nt,19,nt
COc1cccc(/C=C(/C(=O)OCC(=O)NC2CCCC(C)C2C)c2ccccc2)c1 (stereo not given),56*,-1,-14,20,0
CCOc1ccc(NC(=O)Nc2ccc3nccnc3c2)cc1,-55,9.4*,-24,-35,0
Cc1ccc(C(=O)Nc2nc3n(n2)C(c2ccccc2)CC(=O)N3)cc1 (stereo not given),11,-4,0,-1,nt
CC1CN(c2snnc2C=C2C(=O)OC(C)(C)OC2=O)CC(C)O1 (stereo not given),23,-1,-11,-40,0
CCOC(=O)/C=C/C(=O)Nc1ccccc1-c1ccccc1NC(=O)/C=C/C(=O)OCC,-17,1,39*,nt,0
CCOC(=O)[C@H]1[C@H]2COc3ccc(OC)cc3[C@@H]2N2C(=O)[C@H](C)NC(=O)[C@@]12C,nt,nt,nt,17,nt
O=S(=O)(NCCCCNS(=O)(=O)c1c(F)cccc1F)c1ccc2c(c1)OCCO2,nt,nt,nt,2,nt
O=C1c2ccccc2NC(c2ccc(F)cc2)N1Cc1ccco1 (stereo not given),i,4,-2,nt,0
O=C(Nc1ccc2c(c1)OCO2)c1c(F)c(F)c(F)c(F)c1F,52*,1,-6,12,0
O=C(c1ccncc1)N1N=C2CCCCCC2C1(O)C(F)(F)F (stereo not given),-28,1,0,nt,0
SMILES,m-calpain inh,Wee1 degr inh,Mdm2 ligase inh,Pf gamet viab,Hsp70 activator
COc1ccc(-c2csc(NC(=O)c3ccccc3NS(=O)(=O)c3ccc(F)c(F)c3)n2)cc1,61*,-3,-44,13,0
Cn1c(NC(=O)/C=C\c2ccccc2)cc(=O)n(C)c1=O,64*,-2,0,11,0
c1ccc(-c2noc(-c3cccc4ccccc34)n2)nc1,-119,9.1*,4,-25,0
COc1cccc(CC(NC(C)=O)C(=O)NC2CCN(c3nc(C)cc(C)c3C#N)CC2)c1 (stereo not given),-142,0,3,nt,0
CCN1CCN(CCC(=O)Nc2cc(OC)cc(OC)c2)CC1,nt,nt,nt,-27,nt
CC1Cc2ccccc2N1C(=S)NC(=O)c1ccco1 (stereo not given),52*,0,6,5,0
COc1ccc(N(C)S(=O)(=O)c2cccc(C(=O)NCC3CCCCC3)c2)cc1,55*,0,-4,-15,0
CCC(C)[C@H](NC(=O)OC(C)(C)C)C(=O)N/N=C/c1cccc2nccnc12 (stereo not given in full),-31,-1,1,nt,2
CN(C)c1ccc(-c2ccc3c(=O)c4ccccc4n(C)c3c2)cn1,nt,nt,nt,11,nt

# Source: PubChem BioAssay
